Laboratory results as given in ChEMBL document CHEMBL3414491, “Synthesis and antitumor activities evaluation of m-(4-morpholinoquinazolin-2-yl)benzamides in vitro and in vivo” (Eur J Med Chem, 2015).
The source made the active and inactive calls. The rule behind the calls is not given here.

How the values were obtained:
[1] = Inhibition of PI3K-mediated PI3K/Akt/mTOR pathway in human HCT116 cells assessed as reduction in Akt Ser473 phosphorylation at 10 uM incubated for 1 hr by Western blot method; assay type: cell-based; conditions: HCT-116
How it was run: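 HCT-116 cells were seeded at 5 × 10⁵ per well and grown 16 h at 37 °C, then exposed to 10 µM for 1 h; vehicle control was 0.5% DMSO. Lysates were normalised by BCA, run on 10% SDS-PAGE, transferred to nitrocellulose and probed for AKT and p-Ser473 AKT, with β-actin as loading control. Detection was by chemiluminescence; bands were quantified densitometrically.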

[2] = tested on: A549; experiment: Antiproliferative activity against human A549 cells after 72 hrs by MTT assay; assay type: functional, cell-based; conditions: A549, 72 h
How it was run: (§1)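 MTT: cells seeded at 1500–4000 per well, grown 24 h, then given serial dilutions (1% DMSO final) for 72 h at 37 °C. MTT was added for 4 h, formazan dissolved in DMSO and absorbance read at 490 nm. Three separate experiments in triplicate; IC50 is the concentration giving 50% cell death versus control.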

[3] = tested on: MCF7; experiment: Antiproliferative activity against human MCF7 cells after 72 hrs by MTT assay; assay type: functional, cell-based; conditions: MCF7, 72 h; how it was run: as §1
[4] = Antiproliferative activity against human HCT116 cells after 72 hrs by MTT assay; assay type: functional, cell-based; conditions: HCT-116, 72 h; how it was run: as §1
[5] = Antiproliferative activity against human U87MG cells after 72 hrs by MTT assay; assay type: functional, cell-based, U-87MG ATCC; conditions: U-87 MG; how it was run: as §1
[6] = target: PI3K p110 beta/p85 alpha (Homo sapiens, UniProt P42338); experiment: Inhibition of p110beta/p85alpha (unknown origin) using L-alpha-phosphatidylinositol incubated for 40 mins by ADP depletion detection based luciferase assay; assay type: protein-complex assay
[7] = target: PI3-kinase p110-delta/p85-alpha (Homo sapiens, UniProt O00329); experiment: Inhibition of p110delta/p85alpha (unknown origin) using L-alpha-phosphatidylinositol incubated for 40 mins by ADP depletion detection based luciferase assay; assay type: protein-complex assay
[8] = target: PI3-kinase p110-alpha/p85-alpha (Homo sapiens, UniProt P42336); experiment: Inhibition of p110alpha/p85alpha (unknown origin) using L-alpha-phosphatidylinositol incubated for 40 mins by ADP depletion detection based luciferase assay; assay type: protein-complex assay
[9] = target: PI3-kinase subunit gamma/Phosphoinositide 3-kinase regulatory subunit 5 (Homo sapiens, UniProt P48736); experiment: Inhibition of p110gamma/PIK3R5 (unknown origin) using L-alpha-phosphatidylinositol incubated for 40 mins by ADP depletion detection based luciferase assay; assay type: protein-complex assay
Chain of PI3-kinase subunit gamma/Phosphoinositide 3-kinase regulatory subunit 5 (P48736 whole entry): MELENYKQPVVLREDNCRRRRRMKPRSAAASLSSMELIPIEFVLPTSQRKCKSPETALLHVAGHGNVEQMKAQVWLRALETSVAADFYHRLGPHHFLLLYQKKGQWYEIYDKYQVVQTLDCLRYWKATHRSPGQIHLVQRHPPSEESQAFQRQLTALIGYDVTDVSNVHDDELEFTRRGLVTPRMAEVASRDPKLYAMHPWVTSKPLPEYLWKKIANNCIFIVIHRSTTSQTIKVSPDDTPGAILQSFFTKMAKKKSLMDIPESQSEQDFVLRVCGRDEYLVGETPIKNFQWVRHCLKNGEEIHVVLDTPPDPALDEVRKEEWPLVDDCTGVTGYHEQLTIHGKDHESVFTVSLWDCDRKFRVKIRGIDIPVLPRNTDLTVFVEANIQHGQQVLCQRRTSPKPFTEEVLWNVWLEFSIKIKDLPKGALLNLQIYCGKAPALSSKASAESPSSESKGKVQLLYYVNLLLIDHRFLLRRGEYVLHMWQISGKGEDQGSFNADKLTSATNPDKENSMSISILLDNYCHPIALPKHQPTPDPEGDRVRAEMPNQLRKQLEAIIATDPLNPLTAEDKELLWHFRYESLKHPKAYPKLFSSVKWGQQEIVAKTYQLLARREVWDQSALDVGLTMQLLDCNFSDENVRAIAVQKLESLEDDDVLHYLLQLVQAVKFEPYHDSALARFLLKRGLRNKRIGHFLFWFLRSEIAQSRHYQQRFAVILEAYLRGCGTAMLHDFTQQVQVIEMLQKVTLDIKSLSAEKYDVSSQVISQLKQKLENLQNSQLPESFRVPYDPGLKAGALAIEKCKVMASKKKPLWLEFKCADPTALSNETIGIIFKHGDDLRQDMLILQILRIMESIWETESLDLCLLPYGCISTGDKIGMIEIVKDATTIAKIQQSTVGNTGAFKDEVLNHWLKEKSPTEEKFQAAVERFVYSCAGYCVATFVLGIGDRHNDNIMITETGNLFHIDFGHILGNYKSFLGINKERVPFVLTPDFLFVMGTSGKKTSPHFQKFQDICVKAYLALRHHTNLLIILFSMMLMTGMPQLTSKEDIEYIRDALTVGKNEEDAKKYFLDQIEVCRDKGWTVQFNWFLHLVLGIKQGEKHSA
Chain of PI3-kinase subunit gamma/Phosphoinositide 3-kinase regulatory subunit 5 (Q8WYR1 whole entry, further chain): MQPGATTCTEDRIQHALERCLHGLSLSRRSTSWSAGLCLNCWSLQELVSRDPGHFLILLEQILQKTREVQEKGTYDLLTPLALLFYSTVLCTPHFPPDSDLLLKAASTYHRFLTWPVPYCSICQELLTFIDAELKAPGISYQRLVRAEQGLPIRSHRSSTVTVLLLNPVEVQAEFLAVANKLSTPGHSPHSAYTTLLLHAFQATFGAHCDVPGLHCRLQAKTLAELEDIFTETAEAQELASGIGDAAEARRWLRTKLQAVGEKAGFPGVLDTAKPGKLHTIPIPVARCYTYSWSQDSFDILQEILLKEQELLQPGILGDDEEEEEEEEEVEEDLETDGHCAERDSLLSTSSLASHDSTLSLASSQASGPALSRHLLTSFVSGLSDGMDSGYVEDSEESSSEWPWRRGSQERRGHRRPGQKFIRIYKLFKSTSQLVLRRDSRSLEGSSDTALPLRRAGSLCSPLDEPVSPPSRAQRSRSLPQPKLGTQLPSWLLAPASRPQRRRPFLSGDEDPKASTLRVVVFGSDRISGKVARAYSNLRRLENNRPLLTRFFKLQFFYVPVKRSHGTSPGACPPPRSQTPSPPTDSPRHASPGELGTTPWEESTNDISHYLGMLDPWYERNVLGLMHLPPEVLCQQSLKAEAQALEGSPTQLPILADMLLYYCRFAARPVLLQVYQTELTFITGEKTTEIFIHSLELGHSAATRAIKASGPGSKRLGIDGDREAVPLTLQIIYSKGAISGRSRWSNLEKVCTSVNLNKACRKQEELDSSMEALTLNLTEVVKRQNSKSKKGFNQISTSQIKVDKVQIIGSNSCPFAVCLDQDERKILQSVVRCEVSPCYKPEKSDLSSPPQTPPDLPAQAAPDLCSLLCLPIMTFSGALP

Chain of PI3-kinase p110-delta/p85-alpha (P27986 whole entry): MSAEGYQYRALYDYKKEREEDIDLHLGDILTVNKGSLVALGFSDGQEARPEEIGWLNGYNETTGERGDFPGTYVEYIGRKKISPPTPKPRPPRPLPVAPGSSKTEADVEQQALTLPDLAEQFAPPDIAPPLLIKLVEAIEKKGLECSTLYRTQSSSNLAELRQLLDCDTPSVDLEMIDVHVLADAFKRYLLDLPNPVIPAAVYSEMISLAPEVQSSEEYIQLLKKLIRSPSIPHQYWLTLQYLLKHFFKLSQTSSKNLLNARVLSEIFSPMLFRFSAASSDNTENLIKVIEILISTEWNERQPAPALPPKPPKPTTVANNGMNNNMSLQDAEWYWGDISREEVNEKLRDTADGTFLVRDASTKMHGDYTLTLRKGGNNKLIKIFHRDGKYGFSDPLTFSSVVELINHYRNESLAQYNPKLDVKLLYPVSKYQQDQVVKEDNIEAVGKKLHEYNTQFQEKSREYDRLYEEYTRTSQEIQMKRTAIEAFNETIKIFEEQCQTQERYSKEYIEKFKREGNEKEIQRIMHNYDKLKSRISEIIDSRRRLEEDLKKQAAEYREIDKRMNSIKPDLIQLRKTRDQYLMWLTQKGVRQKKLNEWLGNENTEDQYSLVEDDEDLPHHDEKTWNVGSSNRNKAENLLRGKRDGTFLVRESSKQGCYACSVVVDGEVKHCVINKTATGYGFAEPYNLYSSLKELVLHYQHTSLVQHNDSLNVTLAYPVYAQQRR
Chain of PI3-kinase p110-delta/p85-alpha (O00329 whole entry): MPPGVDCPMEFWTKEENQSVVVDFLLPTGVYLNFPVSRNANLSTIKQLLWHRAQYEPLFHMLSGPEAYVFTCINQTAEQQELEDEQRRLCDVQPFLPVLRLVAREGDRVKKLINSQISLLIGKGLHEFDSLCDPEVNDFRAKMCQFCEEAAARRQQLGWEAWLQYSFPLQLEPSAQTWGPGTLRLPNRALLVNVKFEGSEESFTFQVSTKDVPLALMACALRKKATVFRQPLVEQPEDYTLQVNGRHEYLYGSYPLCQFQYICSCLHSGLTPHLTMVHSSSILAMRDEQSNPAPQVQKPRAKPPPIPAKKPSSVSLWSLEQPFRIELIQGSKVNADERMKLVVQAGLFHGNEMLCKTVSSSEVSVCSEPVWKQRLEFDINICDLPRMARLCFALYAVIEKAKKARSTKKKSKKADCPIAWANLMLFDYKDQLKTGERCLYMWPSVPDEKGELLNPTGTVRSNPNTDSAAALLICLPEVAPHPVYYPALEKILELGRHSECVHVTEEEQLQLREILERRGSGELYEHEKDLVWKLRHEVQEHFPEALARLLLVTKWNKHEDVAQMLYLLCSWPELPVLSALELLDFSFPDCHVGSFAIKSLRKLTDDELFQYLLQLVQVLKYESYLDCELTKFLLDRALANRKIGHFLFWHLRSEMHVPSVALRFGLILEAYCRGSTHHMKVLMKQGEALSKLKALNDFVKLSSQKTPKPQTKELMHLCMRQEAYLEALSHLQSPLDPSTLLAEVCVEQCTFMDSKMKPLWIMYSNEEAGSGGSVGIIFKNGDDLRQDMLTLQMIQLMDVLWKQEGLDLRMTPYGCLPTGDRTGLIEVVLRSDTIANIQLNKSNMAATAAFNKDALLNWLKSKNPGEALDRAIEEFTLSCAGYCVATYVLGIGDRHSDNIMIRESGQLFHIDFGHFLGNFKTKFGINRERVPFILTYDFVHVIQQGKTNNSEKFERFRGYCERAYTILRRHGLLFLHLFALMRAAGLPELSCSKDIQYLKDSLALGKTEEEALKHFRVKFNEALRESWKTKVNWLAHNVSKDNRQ
Chain of PI3-kinase p110-alpha/p85-alpha (P27986 whole entry): as the sequence (P27986 whole entry) above
Chain of PI3-kinase p110-alpha/p85-alpha (P42336 whole entry): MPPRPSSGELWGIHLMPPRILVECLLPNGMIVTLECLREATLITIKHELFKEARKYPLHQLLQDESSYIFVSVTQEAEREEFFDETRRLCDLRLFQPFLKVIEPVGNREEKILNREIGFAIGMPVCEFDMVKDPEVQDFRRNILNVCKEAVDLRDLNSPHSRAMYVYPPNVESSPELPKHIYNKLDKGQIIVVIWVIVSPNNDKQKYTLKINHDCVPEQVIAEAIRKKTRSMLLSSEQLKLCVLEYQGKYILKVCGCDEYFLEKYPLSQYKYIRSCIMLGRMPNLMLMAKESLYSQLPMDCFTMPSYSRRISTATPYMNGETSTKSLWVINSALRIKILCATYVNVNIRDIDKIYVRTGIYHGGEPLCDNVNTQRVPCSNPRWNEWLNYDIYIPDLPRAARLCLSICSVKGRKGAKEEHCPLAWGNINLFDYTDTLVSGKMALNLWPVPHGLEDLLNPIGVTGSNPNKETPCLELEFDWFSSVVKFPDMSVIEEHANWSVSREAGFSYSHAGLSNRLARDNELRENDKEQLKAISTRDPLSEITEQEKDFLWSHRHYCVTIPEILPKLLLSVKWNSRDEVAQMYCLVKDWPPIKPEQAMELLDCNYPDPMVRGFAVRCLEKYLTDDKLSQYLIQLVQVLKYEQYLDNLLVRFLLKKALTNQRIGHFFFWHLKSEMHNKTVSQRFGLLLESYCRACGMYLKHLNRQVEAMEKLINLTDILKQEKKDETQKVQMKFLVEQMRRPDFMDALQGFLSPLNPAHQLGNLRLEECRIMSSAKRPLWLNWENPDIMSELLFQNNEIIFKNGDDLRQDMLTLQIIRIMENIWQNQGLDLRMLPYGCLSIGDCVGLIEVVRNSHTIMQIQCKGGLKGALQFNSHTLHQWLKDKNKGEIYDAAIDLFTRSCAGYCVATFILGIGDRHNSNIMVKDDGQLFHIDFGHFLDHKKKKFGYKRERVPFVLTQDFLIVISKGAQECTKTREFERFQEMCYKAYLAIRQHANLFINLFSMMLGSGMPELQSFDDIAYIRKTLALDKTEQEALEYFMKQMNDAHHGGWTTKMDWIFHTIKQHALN

Compound	IC50 [3]	IC50 [4]	further results
CS(=O)(=O)N1CCN(Cc2cc3nc(-c4cccc5[nH]ncc45)nc(N4CCOCC4)c3s2)CC1 [PICTILISIB]	1.09 µM	0.37 µM	inhibition [1]: Active; IC50 [2]: 2.28 µM; IC50 [5]: 1.24 µM
COC(=O)c1cccc(-c2nc(N3CCOCC3)c3cc(OC)c(OC)cc3n2)c1	3.44 µM	1.07 µM	
COc1cc2nc(-c3ccc(C(N)=O)cc3)nc(N3CCOCC3)c2cc1OC	4.6 µM	1.25 µM	
COc1cc(C(N)=O)cc(-c2nc(N3CCOCC3)c3cc(OC)c(OCCN4CCOCC4)cc3n2)c1	5.66 µM	4.72 µM	
COc1cc2nc(-c3cccc(NC(C)=O)c3)nc(N3CCOCC3)c2cc1OC	3.49 µM	1.42 µM	
COc1cc2nc(-c3cc(O)cc(C(N)=O)c3)nc(N3CCOCC3)c2cc1OC	2.64 µM	0.88 µM	IC50 [6]: 0.454 µM; IC50 [2]: 17.2 µM; IC50 [7]: 0.26 µM; IC50 [8]: 0.053 µM; IC50 [9]: 0.394 µM; IC50 [5]: 1.84 µM
CNC(=O)COc1cc2nc(-c3cc(OC)cc(C(N)=O)c3)nc(N3CCOCC3)c2cc1OC	14.9 µM	21.7 µM	
COc1cc(C(N)=O)cc(-c2nc(N3CCOCC3)c3cc(OC)c(OCC(=O)N4CCN(C)CC4)cc3n2)c1	18.7 µM	9.44 µM	
COc1cc(C(N)=O)cc(-c2nc(N3CCOCC3)c3cc(OC)c(OCC4CCOCC4)cc3n2)c1	8.52 µM	3.14 µM	
COc1cc2nc(-c3cccc(C(=O)O)c3)nc(N3CCOCC3)c2cc1OC	> 20 µM	12.5 µM	
COc1cc2nc(-c3ccc(O)c(C(N)=O)c3)nc(N3CCOCC3)c2cc1OC	7.42 µM	2.77 µM	
CNC(=O)c1cccc(-c2nc(N3CCOCC3)c3cc(OC)c(OC)cc3n2)c1	6.2 µM	2.52 µM	
COc1cc2nc(-c3ccc(NC(C)=O)cc3)nc(N3CCOCC3)c2cc1OC	3.61 µM	1.09 µM	
COc1cc2nc(-c3ccc(Cl)c(C(N)=O)c3)nc(N3CCOCC3)c2cc1OC	4.24 µM	2.97 µM	
COc1cc2nc(-c3cccc(C(=O)N(C)C)c3)nc(N3CCOCC3)c2cc1OC	5.01 µM	4.73 µM	
